≈ marks a conversion by molar mass, not a printed value.
Key:
Candida albicans [1] = assay: Antifungal activity against Candida albicans SC5314 after 24 hrs by serial dilution method; assay type: functional; conditions: SC5314, 24 h
Procedure, shortened: (§1)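 MIC by broth serial dilution per NCCLS/CLSI (M27-A3 yeasts, M38-A2 filamentous) in 96-well plates; ATCC strains plus clinical isolates; C. parapsilosis 22019 run as quality-control strain in every assay. Compounds dissolved in DMSO, serially diluted in growth medium; incubation 35 °C; MIC read at 24 h (Candida), 48 h (A. fumigatus), 72 h (C. neoformans).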

Candida albicans [2] = assay: Antifungal activity against Candida albicans Y0109 after 24 hrs by serial dilution method; assay type: functional; conditions: Y0109, 24 h; procedure, shortened: as §1
Candida parapsilosis = assay: Antifungal activity against Candida parapsilosis 22019 after 24 hrs by serial dilution method; assay type: functional; conditions: Lodderomyces parapsilosis, 22019, 24 h; procedure, shortened: as §1
Cryptococcus neoformans = assay: Antifungal activity against Cryptococcus neoformans 32609 after 72 hrs by serial dilution method; assay type: functional; conditions: Cryptococcus neoformans, 32609, 72 h; procedure, shortened: as §1
Nakaseomyces glabratus = assay: Antifungal activity against Candida glabrata 537 after 24 hrs by serial dilution method; assay type: functional; conditions: Nakaseomyces glabratus, 537, 24 h; procedure, shortened: as §1
Aspergillus fumigatus = assay: Antifungal activity against Aspergillus fumigatus 7544 after 48 hrs by serial dilution method; assay type: functional; conditions: Aspergillus fumigatus, 7544, 48 h; procedure, shortened: as §1
Liver microsome = assay: Intrinsic clearance in human liver microsomes assessed per mg of protein at 0.1 uM measured up to 60 mins by MS analysis; conditions: 1 h

SMILES: C[C@@H](N1CCc2nc(-c3cncnc3)sc2C1)[C@](O)(Cn1cncn1)c1ccc(F)cc1F
- MIC (Candida albicans [1]): 0.0312 µg/mL (≈ 0.0666 µM)
- MIC (Candida albicans [2]): 0.0625 µg/mL (≈ 0.133 µM)
- MIC (Candida parapsilosis): 0.0625 µg/mL (≈ 0.133 µM)
- MIC (Cryptococcus neoformans): 0.0625 µg/mL (≈ 0.133 µM)
- MIC (Nakaseomyces glabratus): 0.0625 µg/mL (≈ 0.133 µM)
- MIC (Aspergillus fumigatus): 2 µg/mL (≈ 4.26 µM)

SMILES: C[C@@H](N1Cc2sc(-c3ccccc3)cc2C1=O)[C@](O)(Cn1cncn1)c1ccc(F)cc1F
- MIC (Candida albicans [1]): 0.0156 µg/mL (≈ 0.0334 µM)
- MIC (Candida albicans [2]): 0.0312 µg/mL (≈ 0.067 µM)
- MIC (Candida parapsilosis): 0.0312 µg/mL (≈ 0.067 µM)
- MIC (Cryptococcus neoformans): 0.0625 µg/mL (≈ 0.134 µM)
- MIC (Nakaseomyces glabratus): 0.0625 µg/mL (≈ 0.134 µM)
- MIC (Aspergillus fumigatus): 32 µg/mL (≈ 68.6 µM)

SMILES: Cc1cccc(-c2cc3c(s2)C(=O)N([C@H](C)[C@](O)(Cn2cncn2)c2ccc(F)cc2F)C3)c1
- MIC (Candida albicans [1]): 0.0625 µg/mL (≈ 0.13 µM)
- MIC (Candida albicans [2]): 0.0625 µg/mL (≈ 0.13 µM)
- MIC (Candida parapsilosis): 0.125 µg/mL (≈ 0.26 µM)
- MIC (Cryptococcus neoformans): 0.125 µg/mL (≈ 0.26 µM)
- MIC (Nakaseomyces glabratus): 0.0625 µg/mL (≈ 0.13 µM)
- MIC (Aspergillus fumigatus): 4 µg/mL (≈ 8.32 µM)

SMILES: C[C@@H](c1ncncc1F)[C@](O)(Cn1cncn1)c1ccc(F)cc1F [VORICONAZOLE]
- MIC (Candida albicans [1]): 0.0156 µg/mL (≈ 0.0447 µM)
- MIC (Candida albicans [2]): 0.0156 µg/mL (≈ 0.0447 µM)
- MIC (Candida parapsilosis): 0.0156 µg/mL (≈ 0.0447 µM)
- MIC (Cryptococcus neoformans): 0.0156 µg/mL (≈ 0.0447 µM)
- MIC (Nakaseomyces glabratus): 0.0156 µg/mL (≈ 0.0447 µM)
- MIC (Aspergillus fumigatus): 0.25 µg/mL (≈ 0.716 µM)

SMILES: C[C@@H](N1CCc2cc(-c3cncnc3)sc2C1)[C@](O)(Cn1cncn1)c1ccc(F)cc1F
- MIC (Candida albicans [1]): 0.25 µg/mL (≈ 0.534 µM)
- MIC (Candida albicans [2]): 0.125 µg/mL (≈ 0.267 µM)
- MIC (Candida parapsilosis): 0.125 µg/mL (≈ 0.267 µM)
- MIC (Cryptococcus neoformans): 0.125 µg/mL (≈ 0.267 µM)
- MIC (Nakaseomyces glabratus): 1 µg/mL (≈ 2.13 µM)
- MIC (Aspergillus fumigatus): 32 µg/mL (≈ 68.3 µM)

SMILES: C[C@@H](N1Cc2cc(-c3cncc(C#N)c3)sc2C1=O)[C@](O)(Cn1cncn1)c1ccc(F)cc1F
- MIC (Candida albicans [1]): 0.0156 µg/mL (≈ 0.0317 µM)
- MIC (Candida albicans [2]): 0.0312 µg/mL (≈ 0.0635 µM)
- MIC (Candida parapsilosis): 0.0156 µg/mL (≈ 0.0317 µM)
- MIC (Cryptococcus neoformans): 0.0312 µg/mL (≈ 0.0635 µM)
- MIC (Nakaseomyces glabratus): 0.125 µg/mL (≈ 0.254 µM)
- MIC (Aspergillus fumigatus): 4 µg/mL (≈ 8.12 µM)

SMILES: C[C@@H](N1Cc2cc(-c3cccnc3)sc2C1=O)[C@](O)(Cn1cncn1)c1ccc(F)cc1F
- MIC (Candida albicans [1]): 0.0156 µg/mL (≈ 0.0334 µM)
- MIC (Candida albicans [2]): 0.0156 µg/mL (≈ 0.0334 µM)
- MIC (Candida parapsilosis): 0.0312 µg/mL (≈ 0.0668 µM)
- MIC (Cryptococcus neoformans): 0.0312 µg/mL (≈ 0.0668 µM)
- MIC (Nakaseomyces glabratus): 0.125 µg/mL (≈ 0.267 µM)
- MIC (Aspergillus fumigatus): 4 µg/mL (≈ 8.56 µM)

SMILES: C[C@@H](N1Cc2cc(-c3cccc(F)c3)sc2C1=O)[C@](O)(Cn1cncn1)c1ccc(F)cc1F
- MIC (Candida albicans [1]): 0.0156 µg/mL (≈ 0.0322 µM)
- MIC (Candida albicans [2]): 0.0625 µg/mL (≈ 0.129 µM)
- MIC (Candida parapsilosis): 0.125 µg/mL (≈ 0.258 µM)
- MIC (Cryptococcus neoformans): 0.0625 µg/mL (≈ 0.129 µM)
- MIC (Nakaseomyces glabratus): 0.125 µg/mL (≈ 0.258 µM)
- MIC (Aspergillus fumigatus): 4 µg/mL (≈ 8.26 µM)

SMILES: COc1ccc(-c2cc3c(s2)C(=O)N([C@H](C)[C@](O)(Cn2cncn2)c2ccc(F)cc2F)C3)cc1
- MIC (Candida albicans [1]): 0.0156 µg/mL (≈ 0.0314 µM)
- MIC (Candida albicans [2]): 0.0156 µg/mL (≈ 0.0314 µM)
- MIC (Candida parapsilosis): 0.0625 µg/mL (≈ 0.126 µM)
- MIC (Cryptococcus neoformans): 0.0625 µg/mL (≈ 0.126 µM)
- MIC (Nakaseomyces glabratus): 0.0625 µg/mL (≈ 0.126 µM)
- MIC (Aspergillus fumigatus): 4 µg/mL (≈ 8.06 µM)

SMILES: C[C@@H](N1Cc2cc(-c3cccc(C#N)c3)sc2C1=O)[C@](O)(Cn1cncn1)c1ccc(F)cc1F
- MIC (Candida albicans [1]): 0.0625 µg/mL (≈ 0.127 µM)
- MIC (Candida albicans [2]): 0.0625 µg/mL (≈ 0.127 µM)
- MIC (Candida parapsilosis): 0.125 µg/mL (≈ 0.254 µM)
- MIC (Cryptococcus neoformans): 0.125 µg/mL (≈ 0.254 µM)
- MIC (Nakaseomyces glabratus): 0.125 µg/mL (≈ 0.254 µM)
- MIC (Aspergillus fumigatus): 4 µg/mL (≈ 8.14 µM)

SMILES: C[C@@H](N1CCc2sc(-c3ccncc3)cc2C1)[C@](O)(Cn1cncn1)c1ccc(F)cc1F
- MIC (Candida albicans [1]): 0.25 µg/mL (≈ 0.535 µM)
- MIC (Candida albicans [2]): 0.5 µg/mL (≈ 1.07 µM)
- MIC (Candida parapsilosis): 0.5 µg/mL (≈ 1.07 µM)
- MIC (Cryptococcus neoformans): 0.5 µg/mL (≈ 1.07 µM)
- MIC (Nakaseomyces glabratus): 4 µg/mL (≈ 8.56 µM)
- MIC (Aspergillus fumigatus): > 32 µg/mL

SMILES: C[C@@H](n1cnc2cc(Cl)ccc2c1=O)[C@](O)(Cn1cncn1)c1ccc(F)cc1F [ALBACONAZOLE]
- MIC (Candida albicans [1]): 0.0078 µg/mL (≈ 0.0181 µM)
- MIC (Candida albicans [2]): 0.0156 µg/mL (≈ 0.0361 µM)
- MIC (Candida parapsilosis): 0.0156 µg/mL (≈ 0.0361 µM)
- MIC (Cryptococcus neoformans): 0.0078 µg/mL (≈ 0.0181 µM)
- MIC (Nakaseomyces glabratus): 0.0156 µg/mL (≈ 0.0361 µM)
- MIC (Aspergillus fumigatus): 0.25 µg/mL (≈ 0.579 µM)

SMILES: COc1cccc(-c2cc3c(s2)C(=O)N([C@H](C)[C@](O)(Cn2cncn2)c2ccc(F)cc2F)C3)c1
- MIC (Candida albicans [1]): 0.0625 µg/mL (≈ 0.126 µM)
- MIC (Candida albicans [2]): 0.0625 µg/mL (≈ 0.126 µM)
- MIC (Candida parapsilosis): 0.125 µg/mL (≈ 0.252 µM)
- MIC (Cryptococcus neoformans): 0.25 µg/mL (≈ 0.503 µM)
- MIC (Nakaseomyces glabratus): 0.125 µg/mL (≈ 0.252 µM)
- MIC (Aspergillus fumigatus): 8 µg/mL (≈ 16.1 µM)

SMILES: Cc1ccc(-c2cc3c(s2)C(=O)N([C@H](C)[C@](O)(Cn2cncn2)c2ccc(F)cc2F)C3)cc1
- MIC (Candida albicans [1]): 0.0312 µg/mL (≈ 0.065 µM)
- MIC (Candida albicans [2]): 0.0312 µg/mL (≈ 0.065 µM)
- MIC (Candida parapsilosis): 0.0625 µg/mL (≈ 0.13 µM)
- MIC (Cryptococcus neoformans): 0.0625 µg/mL (≈ 0.13 µM)
- MIC (Nakaseomyces glabratus): 0.0625 µg/mL (≈ 0.13 µM)
- MIC (Aspergillus fumigatus): 4 µg/mL (≈ 8.32 µM)

SMILES: OC(Cn1cncn1)(Cn1cncn1)c1ccc(F)cc1F [FLUCONAZOLE]
- MIC (Candida albicans [1]): 0.25 µg/mL (≈ 0.816 µM)
- MIC (Candida albicans [2]): 0.25 µg/mL (≈ 0.816 µM)
- MIC (Candida parapsilosis): 1 µg/mL (≈ 3.27 µM)
- MIC (Cryptococcus neoformans): 4 µg/mL (≈ 13.1 µM)
- MIC (Nakaseomyces glabratus): 1 µg/mL (≈ 3.27 µM)
- MIC (Aspergillus fumigatus): > 64 µg/mL

SMILES: C[C@@H](N1Cc2sc(-c3ccncc3)cc2C1=O)[C@](O)(Cn1cncn1)c1ccc(F)cc1F
- MIC (Candida albicans [1]): 0.0156 µg/mL (≈ 0.0334 µM)
- MIC (Candida albicans [2]): 0.0156 µg/mL (≈ 0.0334 µM)
- MIC (Candida parapsilosis): 0.0312 µg/mL (≈ 0.0668 µM)
- MIC (Cryptococcus neoformans): 0.0156 µg/mL (≈ 0.0334 µM)
- MIC (Nakaseomyces glabratus): 0.0625 µg/mL (≈ 0.134 µM)
- MIC (Aspergillus fumigatus): > 64 µg/mL

SMILES: C[C@@H](N1Cc2cc(-c3ccc(F)nc3)sc2C1=O)[C@](O)(Cn1cncn1)c1ccc(F)cc1F
- MIC (Candida albicans [1]): 0.125 µg/mL (≈ 0.257 µM)
- MIC (Candida albicans [2]): 0.25 µg/mL (≈ 0.515 µM)
- MIC (Candida parapsilosis): 0.25 µg/mL (≈ 0.515 µM)
- MIC (Cryptococcus neoformans): 0.25 µg/mL (≈ 0.515 µM)
- MIC (Nakaseomyces glabratus): 1 µg/mL (≈ 2.06 µM)
- MIC (Aspergillus fumigatus): 8 µg/mL (≈ 16.5 µM)

SMILES: C[C@@H](N1Cc2cc(Br)sc2C1=O)[C@](O)(Cn1cncn1)c1ccc(F)cc1F
- MIC (Candida albicans [1]): 0.0156 µg/mL (≈ 0.0332 µM)
- MIC (Candida albicans [2]): 0.0156 µg/mL (≈ 0.0332 µM)
- MIC (Candida parapsilosis): 0.0156 µg/mL (≈ 0.0332 µM)
- MIC (Cryptococcus neoformans): 0.0625 µg/mL (≈ 0.133 µM)
- MIC (Nakaseomyces glabratus): 0.0625 µg/mL (≈ 0.133 µM)
- MIC (Aspergillus fumigatus): 0.25 µg/mL (≈ 0.533 µM)
- CLH (Liver microsome): 5 µL/min/mg

SMILES: C[C@@H](N1Cc2cc(-c3ccc(Cl)cc3)sc2C1=O)[C@](O)(Cn1cncn1)c1ccc(F)cc1F
- MIC (Candida albicans [1]): 0.0156 µg/mL (≈ 0.0311 µM)
- MIC (Candida albicans [2]): 0.0156 µg/mL (≈ 0.0311 µM)
- MIC (Candida parapsilosis): 0.0625 µg/mL (≈ 0.125 µM)
- MIC (Cryptococcus neoformans): 0.0625 µg/mL (≈ 0.125 µM)
- MIC (Nakaseomyces glabratus): 0.0625 µg/mL (≈ 0.125 µM)
- MIC (Aspergillus fumigatus): 8 µg/mL (≈ 16 µM)

Reference: ChEMBL document CHEMBL3616399, “Design, synthesis, and structure-activity relationship studies of novel thienopyrrolidone derivatives with strong antifungal activity against Aspergillus fumigates” (Eur J Med Chem, 2015)
